Screening results from PubChem.
Only some compounds are listed: those with a hit (about 1.2% of all), similar ones and a draw of the others.
proCasp7 act = activates human procaspase-7, counter-screen for procaspase-3 activators. P55210. recombinant procaspase-7, Ac-DEVD-pNA absorbance 405 nm; D23A/D198A/D206A triple mutant, cannot self-cleave; scale: DMSO 0, 5 µM enzyme 100. activation, % at 8.5 µM. 0.093% of 330,000 active;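 active = percent activation above the screen-wide mean plus 3 SD, cut at about 25% in these data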
Target sequence (P55210 whole entry D23A/D198A/D206A): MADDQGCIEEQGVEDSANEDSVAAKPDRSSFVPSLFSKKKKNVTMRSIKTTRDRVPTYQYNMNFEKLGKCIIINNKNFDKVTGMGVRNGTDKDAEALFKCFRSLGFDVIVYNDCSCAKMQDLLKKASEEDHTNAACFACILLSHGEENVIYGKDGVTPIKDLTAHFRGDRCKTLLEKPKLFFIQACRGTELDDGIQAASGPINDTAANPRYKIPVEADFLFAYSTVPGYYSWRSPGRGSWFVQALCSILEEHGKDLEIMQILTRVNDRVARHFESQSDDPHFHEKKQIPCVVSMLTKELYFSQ
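System: Procaspase-7 triple mutant (PC-7 D3A); measure: % activation from two-timepoint absorbance difference, scaled to controls; times: 1 h compound preincubation, 2 h substrate cleavage, 25 °C; also added: Ac-DEVD-pNA substrate, 400 µM as added; measured by: Epi-absorbance of released pNA at 405 nm, two timepoints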
MsrA inhibitor = bovine MsrA inhibition; purified bovine MsrA, absorbance read-out; inhibition, % at 15.5 µM; 0.75% of 360,000 active; AID 651718; in the data active = inhibition above about 4.5%;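 note: 0% = vehicle wells with enzyme and 100% = reference inhibitor wells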
proCasp3 act = activators of human procaspase-3 | P42574 | recombinant procaspase-3 D3A, Ac-DEVD-pNA absorbance 405 nm | activation, % at 8.5 µM | 0.11% of 330,000 active | AID 463141;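 active = activation above the mean of all tested compounds plus 3 SD, cut at about 21% in these data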;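 note: 0% = DMSO alone and 100% = DMSO wells spiked with extra 5 µM PC-3 D3A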
Target sequence (P42574 whole entry D9A/D28A/D175A): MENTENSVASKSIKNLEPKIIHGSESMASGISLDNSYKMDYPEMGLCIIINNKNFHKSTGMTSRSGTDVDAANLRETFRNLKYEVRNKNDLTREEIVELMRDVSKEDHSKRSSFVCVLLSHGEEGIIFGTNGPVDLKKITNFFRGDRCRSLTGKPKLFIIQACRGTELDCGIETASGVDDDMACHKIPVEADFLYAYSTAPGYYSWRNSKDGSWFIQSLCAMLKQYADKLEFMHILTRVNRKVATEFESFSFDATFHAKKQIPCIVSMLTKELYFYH
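Technique: 405 nm absorbance of p-nitroaniline, reads at 0 and 120 min; Test system: Procaspase-3 D3A mutant; Incubation: 1 h enzyme-compound preincubation, then 2 h substrate reaction, 25 °C; Repeats: singlicate, each compound tested once; Benchmarks: low control DMSO wells, high control DMSO plus 5 µM PC-3 D3A.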
MsrA act = activates bovine MsrA enzyme. AID 602163. purified bovine MsrA, absorbance read-out. activation, % at 10.6 µM. 0.3% of 360,000 active; in the data active = activation above about 7.5%;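 note: 0% = vehicle and 100% = reference activator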
MsrA act confirm = confirmation of bovine methionine sulfoxide reductase A activators | shares compounds with MsrA act | purified bovine MsrA, absorbance read-out | activation, % at 10.6 µM | 12% of 1,000 active; in the data active = activation above about 4%;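 note: enzyme coupled to thioredoxin and thioredoxin reductase with NADPH; 0% = vehicle wells and 100% = reference activator wells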
An asterisk follows results filed as active; / = no result given.

SMILES | proCasp7 act | MsrA inhibitor | proCasp3 act | MsrA act | MsrA act confirm
Cc1nc2c(nc1C)C(=O)c1ccccc1C2=O | / | 1 | / | 13* | 8.4*
O=C(NC(=S)NNC(=O)c1ccccc1[N+](=O)[O-])c1ccc(Br)cc1 | -30 | -2 | -5 | 10.0* | -1
COc1ccccc1CCn1cnc(-c2ccc(OC)c(OC)c2)c1CC(C)C | / | 1 | / | / | /
O=c1[nH]c(=S)[nH]cc1Oc1ccc(Cl)cc1Cl | / | 0 | / | 8.8* | 4.7*
CCCCCC#CCN1CCN(C23CC4CC(CC(C4)C2)C3)CC1 | -2 | / | 6 | 8.8* | 3
Cc1ccc(NC(=O)C(C)OC(=O)c2ccc(NC(=O)CC#N)cc2)cc1S(=O)(=O)N1CCOCC1 (stereo not given) | 2 | -1 | -2 | 9.5* | -2
COc1ccc(/C=C/C(=O)NCCc2ccc(S(N)(=O)=O)cc2)cc1 | -4 | 0 | -2 | 13* | -5
Cc1cc(CN(C)C(=O)CC2C(=O)NCCN2CC(c2ccccc2)c2ccccc2)on1 (stereo not given) | -1 | 2 | 4 | -1 | /
CCNC(=O)C1(C)CCCN(Cc2noc(-c3c(C)noc3C)n2)C1 (stereo not given) | / | 0 | / | 9.2* | 0
Cc1ccc(C(=O)CC(C(=O)O)n2cnc([N+](=O)[O-])n2)cc1 (stereo not given) | -29 | -1 | -23 | 9.4* | -2
Cc1[nH]c2ccccc2c1CC(=O)Nc1ccc(Nc2cccnc2)c(-c2ccc(Oc3ccccc3)cc2)c1 | / | 1 | / | / | /
COc1ccc2c(c1)C1(Nc3ccccc3-c3nc4ccccc4n31)C(=O)N2 (stereo not given) | 2 | 0 | 4 | 8.7* | 0
COCCN(CCOC)Cc1cc(=O)oc2cc3c(cc12)CCC3 | 19 | 1 | 6 | 1 | /
Cc1cnc(C(=O)OCC(=O)Nc2cccc(C)c2C)cn1 | 4 | 0 | 3 | -6 | /
Cc1noc(C)c1S(=O)(=O)NC1CCN(Cc2ccccc2)CC1 | 6 | -1 | 5 | 10* | -1
O=C(Nc1cccc(F)c1)c1cccc2c1C(=O)N(C1CCCCC1)C2 | 12 | 1 | 0 | -2 | /
C[C@@H]1COc2cc(N3CCOCC3)ccc2S(=O)(=O)N1 | / | 0 | / | / | /
Fc1ccc(NC(=S)Nc2ccccc2N2CCOCC2)cc1Cl | -5 | 0 | 2 | 9.7* | 0
O=c1cc(CSc2ccccc2)[nH]c(=S)[nH]1 | 3 | 1 | -2 | 11* | 4
COC(=O)c1cc2c(c3c4cc(OC)ccc4n(S(=O)(=O)c4ccc(F)cc4)c13)C(=O)N(Cc1ccccc1)C2 | / | 2 | / | / | /
CCOC(=O)c1cc2c(=O)n3ccccc3nc2n(CCOC)c1=NC(=O)C(C)(C)C | -4 | 0 | -4 | 8.2* | 0
Nc1[nH]c(C(=O)c2ccccc2)c(-c2ccc3ccccc3c2)c1C(=O)NCc1ccc(F)cc1 | / | 0 | / | / | /
CCc1cccc(NC(=O)c2cccc3c2C(=O)N(C2CCCCC2)C3)c1 | 15 | / | 4 | 8.6* | -1
c1ccc(-c2nc(NC3CC3)nc(-n3ccnc3)n2)cc1 | -4 | 0 | -3 | 14* | -2
COCCN(CCOC)Cc1cc(=O)oc2cc(C)ccc12 | / | 1 | / | 12* | -1
SMILES | proCasp7 act | MsrA inhibitor | proCasp3 act | MsrA act | MsrA act confirm
CC(C)C1C(=O)N(Cc2cn(CC3CCCCC3)nn2)CCS(=O)(=O)N1Cc1ccc(-c2ccc(F)nc2)cc1 (stereo not given) | / | 0 | / | 8.9* | -1
O=C(CC1CCCC1)N[C@H](C(=O)N1CCC[C@H]1C(=O)NC1CCCC1)c1ccccc1 | / | 0 | / | / | /
Cc1cnc(C(=O)OCC(=O)Nc2cccc3ccccc23)cn1 | 4 | -2 | 1 | 13* | -1
Cc1nn(CCC(=O)NNC(=S)Nc2cccc(Cl)c2)c(C)c1[N+](=O)[O-] | -11 | 0 | -5 | 11* | 0
O=c1cc(CSc2ccccc2)[nH]c2ccccc12 | 8 | 0 | -1 | -1 | /
O=C(Nc1cccc([N+](=O)[O-])c1)OCc1ccc2c(c1)OCO2 | / | 0 | / | / | /
Cc1cc(C)c(S(=O)(=O)NC2CCN(Cc3ccccc3)CC2)c(C)c1 | 1 | 0 | 1 | -2 | /
Cc1cccc(NC(=O)c2ccccc2NC(=O)c2ccccc2)n1 | -4 | 1 | -2 | 18* | 1
CN(C)c1ccc(-c2sc(Nc3ccccc3)n[n+]2-c2ccc(F)cc2)cc1 | -7 | 1 | -8 | 0 | /
CCOC(=O)c1cc2c(=O)n3ccccc3nc2n(CCCOC)c1=NC(=O)C(C)(C)C | -3 | -1 | -7 | -1 | /
C=CCN=C1NC(c2ccc(C(F)(F)F)cc2)C(C(=O)OC)=C(C)N1C (stereo not given) | / | 1 | / | / | /
CN1CCN(NC(=S)NC2CCCC2)CC1 | 1 | 0 | -7 | 7.9* | 3
O=C(CCN1C(=O)COc2ccccc21)N1CCN(c2ccccn2)CC1 | 2 | -1 | 5 | 21* | -1
C[C@@H]1COc2cc(N3CCCCC3)ccc2S(=O)(=O)N1 | / | -1 | / | / | /
O=C(NNC(=S)NC(=O)c1ccccc1[N+](=O)[O-])c1ccccc1Cl | -7 | 2 | 5 | -1 | /
Cc1ccc(C(=O)OC(C)C(=O)Nc2ccc(S(N)(=O)=O)cc2)cc1S(=O)(=O)N1CCOCC1 (stereo not given) | 10 | 0 | 11 | -1 | /
CCCNC(=O)C1(C)CCCN(Cc2noc(-c3c(C)noc3C)n2)C1 (stereo not given) | / | 0 | / | 2 | /
CCOc1cc(C)c(Cl)cc1S(=O)(=O)NCc1ccc2c(c1)OCO2 | -1 | 1 | -3 | 7.8* | 2
CCN(CC)c1ccc(-c2sc(Nc3ccccc3)n[n+]2-c2ccc(F)cc2)cc1 | -15 | 3 | -10 | 17* | 4.0*
COc1ccc(-c2cccc3[nH]c4c(c23)CCN2C(=O)[C@H]3[C@H](C)ON(C)[C@H]3C[C@@H]42)cc1 | / | 0 | / | / | /
COCCN(C)C(=O)CC1C(=O)NCCN1CC(c1ccccc1)c1ccccc1 (stereo not given) | 3 | 0 | 6 | 11* | -3
COc1cccc2c(=O)cc(C)n(CC(=O)Nc3ccc(C)c(C)c3)c12 | -8 | 0 | -5 | 9.4* | 0
Nc1ncnc2c1ncn2[C@@H]1O[C@H](C(=O)N[C@@H](CCc2ccccc2)C(=O)N2CCN(CC(=O)N3CCCC3)CC2)[C@@H](O)[C@H]1O | / | 1 | / | / | /
Cc1cc(C)c(S(=O)(=O)/N=C2/C=C(Sc3ncn[nH]3)C(=O)c3ccccc32)cc1C | -23 | 61* | -21 | 14* | 8.0*
COC(=O)C1=C(C)N(Cc2ccc(C(F)(F)F)cc2)C(=NCc2ccccc2)NC1c1cccc(Cl)c1 (stereo not given) | / | -2 | / | / | /
O=C(COC(=O)Cc1ccsc1)Nc1ccccc1 | 4 | 1 | 7 | 25* | 2
O=C(COc1ccc(Cl)cc1)Nc1cccc(-c2ccc3nncn3n2)c1 | 6 | 2 | 1 | 15* | -4
O=C1c2ccccc2-c2nc3ccccc3nc21 | 0 | 0 | 6 | 4 | /
